The array DNA melting data of Ke et al. (doi:10.1101/2024.01.08.574731)

Experiments:
[1] = folding enthalpy; higher = less favourable; fluorescence melt of hairpins on a sequencing array, two-state fit; conditions: sodium 0.088 M
Procedure, shortened: (§1)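 With Cy3 and quencher oligos annealed, library hairpins on a sequenced MiSeq flow cell were imaged for Cy3 fluorescence in 50 mM Na-HEPES pH 8.0, 25 mM NaCl, in 2.5 °C steps up to 60 °C. Melting temperature and folding enthalpy were derived from bootstrapped two-state fits of signals normalised to pre-quench Cy3 and to control constructs. Four replicates were combined by inverse variance, with fitted temperatures raised by 9.35 °C to match UV melts.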

[2] = melting temperature; fluorescence melt of hairpins on a sequencing array, two-state fit, raised by 9.35 °C to match UV melts; conditions: sodium 0.088 M
Procedure, shortened: as §1

Sequence	folding enthalpy [1] [kcal/mol]	Tm [2] [°C]
GACAACGGAAACGTCGTC (((.(((....))).)))	-29.5	43.4
GCGCGGCGAAAGCAGGGC ((.(.((....)).).))	-19.8	63.2
GCCACGCGAAAGCACGGC (((..((....))..)))	-35.9	61.9
GATCCAAATCTGGATC ((((((....))))))	-33.8	47.4
GAAAAGGGAAACCCTTTC ((((.((....)).))))	-17	32.6
GGGCTCGGAAACGGGTCC ((.(.((....)).).))	-34.5	48.6
GCTAAGGGAAACCCTAGC ((((.((....)).))))	-32.5	42.7
GCGAAAGCTCGC ((((....))))	-11	56.8
GTTCCTCGAAAGAGAAAC (((.(((....))).)))	-20.3	38.1
GTAAGCGGAAACGCCTAC (((.(((....))).)))	-15.8	35.4
GCATTGCGAAAGCGATGC ((((.((....)).))))	-38	67.5
GATCCCTTTAGGGATC ((((((....))))))	-39.3	68.9
GCTCTTGGAAACAAGAAC (.(((((....))))).)	-16.3	31.4
GATCCCCTTGGGATC ((((((...))))))	-37.4	63.6
GATCTTCAATAAGATC ((((((....))))))	-30.6	39.8
GGGGTACGAAAGTATCCC (((.(((....))).)))	-33.5	58
GATCTACCGCTAGATC ((((((....))))))	-29.4	40
GACGGCGAAAGCCCAGTC ((((((....)))..)))	-13.1	41.8
GGTGACGAAAGTCGAACC ((((((....)))..)))	-17.6	41.9
CGCGGACCAATCCGCG ((((((....))))))	-39.2	62.2
TCACTGAAAAGTGA (((((....)))))	-18.7	43.4
GCAAGGCGAAAGCTCTGC (((..((....))..)))	-21.5	43.7
GATCAATAGCTTGATC ((((((....))))))	-29.6	40.5

Sequence	folding enthalpy [1] [kcal/mol]	Tm [2] [°C]
GGATGACGAAAGTCCTCC (((.(((....))).)))	-31.5	47.1
GGGACGGCGAAAGCCCCC (((..(((....))))))	-14.8	42.3
GATCTAACAATAGATC ((((((....))))))	-17.6	33.9
GGAGGAGAAATCCTCC ((((((....))))))	-40.8	54.4
GATCAGGGTCCTGATC ((((((....))))))	-37.9	52.7
GCGCCCCGAAAGGGCCGC (((.(((....))).)))	-19.8	61.2
GATCACGGGGGTGATC ((((((....))))))	-36.7	56.8
GATCACCGTGTGATC ((((((...))))))	-42.3	58.3
GTATCCGAAAGGAGATAC ((((((....)))..)))	-15.2	34.3
GCCCTGCGAAAGCGGAGC ((.(.((....)).).))	-15.5	51.5
CGAGCGGAAACGCTGTCG ((((((....)))..)))	-11.2	43
GTAATAGGAAACTATTGC (.(((((....))))).)	-18.7	34.2
GATCGACGATTCGATC ((((((....))))))	-37.1	49.4
GTCCAAACGAAAGTTGAC (((..(((....))))))	-16.8	31.6
GCGGAGCGAAAGCACGGC ((.(.((....)).).))	-9.69	45.5
GGTCAAGGAAACTCGACC ((((.((....)).))))	-26.6	40.8
GAAGAGGGAAACCTCTCC (.(((((....))))).)	-12.5	34.2
GTGTTTGGAAACAAATGC (..((((....))))..)	-21.7	34.8
TGGACGAAAGTCCA (((((....)))))	-19.4	67.5
GAAGGCGGAAACACCTTC (((((.(....).)))))	-30.9	42.7
GAGTGCACGAAAGTGCTC (((..(((....))))))	-7.52	37.4
GACGCTGGAAACAGCATC ((.((((....)))).))	-12.7	41.3
GTCCCTGGAAACGGGGAC (((((.(....).)))))	-49	56.4

Sequence	folding enthalpy [1] [kcal/mol]	Tm [2] [°C]
GTTAGGCGAAAGCCAAC (((.(((....))))))	-12.7	50.7
GCCTGGCGAAAGCGCGGC (((..((....))..)))	-19	57.1
GGGTGCGAAAGCAATCCC ((((((....)))..)))	-21.8	50.6
GGCTCAGGAAACCAAGCC ((((..(....)..))))	-31.6	35.3
GCATGTGGAAACATATGC ((((.((....)).))))	-30.9	49.5
GATTCAGAAATGAATC ((((((....))))))	-25.8	46.7
GGATTCGAAAGAACATCC ((((((....)))..)))	-14.1	29.4
GTCTTTGGAAACAAAGAC (((((((....)))))))	-42.3	56.5
GCGGCTCCGAAAGGACGC (((..(((....))))))	-41.2	54.7
GGTTGGGGAAACCCGACC (((.(((....))).)))	-32.4	56.7
GCGTCAAACGC ((((...))))	-16.7	50.8
GTGGACGAAAGTCCCAC ((((((....))).)))	-12.1	48.8
ACAGGGAAACCTGT (((((....)))))	-18.8	48.3
GCCAGGCGAAAGCATTGC ((.(.((....)).).))	-13.1	35.7
GATCTTTATAAGATC ((((((...))))))	-33.3	44
GGATCGGGAAACTGGTCC (((.(.(....).).)))	-30.4	39.2
GTACGCCGAAAGGCCTAC (((.(((....))).)))	-10.9	39.2
GCATATGGAAACATGTGC (((.(((....))).)))	-36.6	49
GGTCTTGAAAAAGACC ((((((....))))))	-40.4	57.2
GATCCTCGAGAGGATC ((((((....))))))	-42.7	56.8
GTTACCGAAAGGTAAAC ((((((....))).)))	-15.7	48
GATGATCCGAAAGGAATC (((..(((....))))))	-14.3	34.7
GAATCTGGAAACAGATTC (((((((....)))))))	-49.8	55.6

Sequence	folding enthalpy [1] [kcal/mol]	Tm [2] [°C]
GATCTACGCTAGATC ((((((...))))))	-18.5	43.4
CGTAACGGAAACGTGACG (((.(((....))).)))	-47	49.6
GATCCGGTAGCGGATC ((((((....))))))	-31.3	64.2
GATCTTCGTCAAGATC ((((((....))))))	-33.5	40.7
GATAAGCGAAAGCTATC (((.(((....))))))	-14.7	42.8
CGTCCGGAAACGGTAACG ((((((....)))..)))	-25.1	37.8
GCATGCGAAAGCAAGTGC ((((((....)))..)))	-17.8	46.8
GCAAGGCGAAAGCAGTGC (((..((....))..)))	-16.8	50.9
GATCCCTTATGGGATC ((((((....))))))	-36.5	65.4
GGGGTGACGAAAGTCCCC (((..(((....))))))	-31.8	56
GCGAACGAAAGTTCACGC ((((((....)))..)))	-22.9	48.9
GTAGTGGGAAACCACCAC ((.((((....)))).))	-16.3	33.5
CGGGCGGAAACGCCTCCG ((((((....)))..)))	-8.08	36.1
GAGCGCGGAAACGCGTTC ((.((((....)))).))	-16.9	57.4
GTCGGAGGAAACTCTGAC (((.(((....))).)))	-45.4	50
GATCTAGCGAAAGCTATC (((..(((....))))))	-10.5	22.8
GATCCGATGTCGGATC ((((((....))))))	-37.6	61.6
GTCTTTGGAAACAAGGAC (((.(((....))).)))	-31.1	41.5
GCGCAGCGAAAGCCTCGC (((..((....))..)))	-8.27	42.1
GCATCGGAAACGATGC ((((((....))))))	-35.8	68.6
GATCGAACGCTCGATC ((((((....))))))	-40.4	50.7
GTGAATGCGAAAGCACAC (((..(((....))))))	-14.7	40.7
GGCAGGGGAAACCCTGTC (.(((((....))))).)	-29.9	55.9
